Measurements collected from several papers.
Lines come from different studies, so protocols differ.
LIMK2: LIM domain kinase 2 (LIMK2, Homo sapiens, UniProt P53671)
CNR2: Cannabinoid receptor 2 (CNR2, Homo sapiens, UniProt P34972)

| SMILES | target | observed | action | method | tested at | measurement | result |
| --- | --- | --- | --- | --- | --- | --- | --- |
| Cc1nn(C)cc1-c1nc2c(N3CCN(Cc4ccc(Cl)cc4)CC3)c(Cl)cnc2[nH]1 | Serine/threonine-protein kinase 35 (STK35, Homo sapiens, UniProt Q8TDR2) | binding | – | competition with immobilised ligand | 1 µM | remaining binding | 75% |
| C#Cc1n[nH]c2c(-c3cn([C@@H](C)c4ccccn4)c(=O)[nH]c3=O)cc(F)cc12 | Serine/threonine-protein kinase haspin (HASPIN, Homo sapiens, UniProt Q8TF76) | enzyme activity | inhibitor | – | 0.1 µM | inhibition | 4.5% |
| Cn1cc(-c2cccc(N3CCc4c(sc5c4CC(C)(C)C5)C3=O)c2CO)cc(Nc2ccncn2)c1=O | LIMK2 | enzyme activity | inhibitor | – | 1 µM | inhibition | 6% |
| Nc1ccc2cccc(O)c2n1 | Methionyl-tRNA synthetase, putative (Trypanosoma brucei brucei, UniProt Q38C91) | thermal stability | – | DSF | 800 µM | ΔTm | 1.8 °C |
| COc1ncccc1-c1cnn2ccc(N3CCN(C(=O)OC(C)C)CC3)nc12 | Epithelial discoidin domain-containing receptor 1 (DDR1, Homo sapiens, UniProt Q08345) | binding | – | competition with immobilised ligand | 1 µM | remaining binding | 100% |
| CCOC(=O)C(CC)(CCCSCCOCCOCCOCCNC(=O)OC(C)(C)C)NC(=O)c1ccc(C2CC2)c(Cc2ccc(F)cc2)n1 (stereo not shown) | CNR2 | cAMP | agonist | – | – | Emax | 91% |
| Nc1ncc(-c2nc(N3CCOCC3)nc(N3CCOCC3)n2)c(C(F)F)n1 | Membrane-associated tyrosine- and threonine-specific cdc2-inhibitory kinase (PKMYT1, Homo sapiens, UniProt Q99640) | binding | – | competition with immobilised ligand | 10 µM | remaining binding | 98% |
| CCOC(=O)[C@](CC)(CCC[S+]([O-])CCOCCOCCNC(=O)OC(C)(C)C)NC(=O)c1ccc(C2CC2)c(Cc2ccc(F)cc2)n1 (stereo partly shown) | CNR2 | cAMP | agonist | – | – | Emax | 93% |
| O=C(O)C(F)(F)C(F)(F)C(F)(F)C(F)(F)C(F)(F)C(F)(F)C(F)(F)F | Solute carrier family 22 member 12 (SLC22A12, Homo sapiens, UniProt Q96S37) | transporter uptake | substrate | – | – | Km | 820 µM |
| COc1ccc(S(=O)(=O)N(CC(=O)NO)CC(C)C)cc1 | 72 kDa type IV collagenase (MMP2, Homo sapiens, UniProt P08253) | enzyme activity | inhibitor | – | 1 µM | inhibition | 100% |
| CCN(CC)CCCC[C@H](NC(=O)[C@H](CC(C)C)NC(=O)[C@H](C)NC(=O)[C@H](Cc1ccccc1)NC(=O)c1ccc(C(C)(C)C)cc1)C(=O)N[C@@H](CO)C(=O)OC | Bromodomain-containing protein 9 (BRD9, Homo sapiens, UniProt Q9H8M2) | thermal stability | – | DSF | 25 µM | ΔTm | 0.23 °C |
| O=C(N1CCCCC1Cc1ccccc1)n1cc(-c2ccc(-c3ccccc3)cc2)nn1 (stereo not shown) | Diacylglycerol lipase-alpha (Mus musculus, UniProt Q6WQJ1) | enzyme activity | inhibitor | – | – | kinact | 0.00133 s⁻¹ |
| Cn1cc(-c2cc(F)cc(N3CCn4c(cc5c4CCCC5)C3=O)c2CO)cc(Nc2ccc(N3CCN(C4COC4)CC3)cn2)c1=O | LIMK2 | enzyme activity | inhibitor | – | 0.1 µM | inhibition | -3% |
